The results in this text go back to ChEMBL document CHEMBL4261491, “Synthesis and synergistic antifungal effects of monoketone derivatives of curcumin against fluconazole-resistant Candida spp” (Medchemcomm, 2017).

The subject of series [1] is Pichia kudriavzevii. In words: Antifungal activity against fluconazole-resistant Candida krusei clinical isolate 2159 in presence of 8 ug/ml fluconazole by broth microdilution method. The note with it: for MIC80: Pichia kudriavzevii, isolate 2159. In kind it is functional. The essentials: (§1)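 Broth microdilution per CLSI/NCCLS M27-A2 against FLC-resistant clinical isolates. MIC80 read for each compound alone and with fluconazole at 8.0 μg ml–1. C. albicans ATCC 90028 served as quality control. Curcumin was the positive control.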

Series [2] has as its system Pichia kudriavzevii. In words: Antifungal activity against fluconazole-resistant Candida krusei clinical isolate 2159 by broth microdilution method. Format: functional. An outline of the steps: as §1
The subject of series [3] is Candida tropicalis. In words: Antifungal activity against fluconazole-resistant Candida tropicalis clinical isolate 087 in presence of 8 ug/ml fluconazole by broth microdilution method. Format: functional. The following applies: for MIC80: Candida tropicalis, isolate 087. The essentials: as §1
The subject of series [4] is Candida tropicalis. The series is described as follows: Antifungal activity against fluconazole-resistant Candida tropicalis clinical isolate 087 by broth microdilution method. In kind it is functional. The essentials: as §1
In series [5] the test system is Candida albicans. The series is described as follows: Antifungal activity against fluconazole-resistant Candida albicans clinical isolate 103 in presence of 8 ug/ml fluconazole by broth microdilution method. Format: functional. The note with it: for MIC80: Candida albicans, isolate 103. The essentials:
as §1

For series [6], the system named is Candida albicans. In words: Antifungal activity against fluconazole-resistant Candida albicans clinical isolate 103 by broth microdilution method. Format: functional. The essentials: as §1
Series [7] is described as follows: Cytotoxicity against HUVEC assessed as cell viability at 32 ug/ml after 24 hrs by MTT assay relative to control. In kind it is cell-based. The note with it: human, HUVEC cells; read-out: Activity. The essentials:
(§2)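 HUVECs grown in DMEM with 10% FCS and 100 μg ml–1 streptomycin, 5% CO2, 37 °C. Cells exposed to compounds at 16 and 32 μg ml–1 for 24 h, then incubated with MTT solution (5 mg ml–1) for 3 h. Optical density read at 570 nm. Viability expressed as percentage relative to drug-free control.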

Series [8] is described as follows: Cytotoxicity against HUVEC assessed as cell viability at 16 ug/ml after 24 hrs by MTT assay relative to control. Format: cell-based. The following applies: human, HUVEC cells; read-out: Activity. The essentials:
as §2

Molecules are shown by their SMILES. ≈ marks a conversion by molar mass, not a printed value.

In the case of `O=C(/C=C/c1ccc(Br)cc1)/C=C/c1ccc(Br)cc1`, the entries for the “fractional inhibitory concentration index (FICI)” value with Pichia kudriavzevii [1], in the series on Candida tropicalis [3] and in the series with Candida albicans [5] were more than 1.06, 0.563 and more than 1.06, respectively. Besides, the MIC80 in the series with Pichia kudriavzevii [1] is more than 64 µg/mL; with Pichia kudriavzevii [2], more than 64 µg/mL; with Candida tropicalis [3], 32 µg/mL; against Candida tropicalis [4] it was more than 64 µg/mL; in the series on Candida albicans [5], more than 64 µg/mL; against Candida albicans [6] it was more than 64 µg/mL.
`CN(C)c1ccc(/C=C/C(=O)/C=C/c2ccc(N(C)C)cc2)cc1`: the figures for the “fractional inhibitory concentration index (FICI)” value in the series on Pichia kudriavzevii [1], in the series on Candida tropicalis [3] and in the series with Candida albicans [5] were more than 1.06, 0.563 and more than 1.06, respectively. The MIC80 was more than 64 µg/mL with Pichia kudriavzevii [1]; more than 64 µg/mL against Pichia kudriavzevii [2]; 32 µg/mL in the series with Candida tropicalis [3]; more than 64 µg/mL against Candida tropicalis [4]; more than 64 µg/mL in the series with Candida albicans [5]; more than 64 µg/mL with Candida albicans [6].
Turning to `O=C(/C=C/c1ccc(Cl)cc1Cl)/C=C/c1ccc(Cl)cc1Cl`, the “fractional inhibitory concentration index (FICI)” value in the series with Pichia kudriavzevii [1] was more than 1.06; in the series on Candida tropicalis [3], 0.313; in the series on Candida albicans [5] it was more than 1.06. The MIC80 in the series on Pichia kudriavzevii [1] is more than 64 µg/mL; against Pichia kudriavzevii [2] it was more than 64 µg/mL; with Candida tropicalis [3], 16 µg/mL; against Candida tropicalis [4] it was more than 64 µg/mL; in the series with Candida albicans [5], more than 64 µg/mL; with Candida albicans [6], more than 64 µg/mL.
`COc1ccc(/C=C/C(=O)/C=C/c2ccc(OC)c(O)c2)cc1O`: the figures for the “fractional inhibitory concentration index (FICI)” value with Pichia kudriavzevii [1], in the series with Candida tropicalis [3] and with Candida albicans [5] were more than 1.06, 0.188 and 0.563, respectively. Moreover, the MIC80 in the series with Pichia kudriavzevii [1] was more than 64 µg/mL; in the series with Pichia kudriavzevii [2], more than 64 µg/mL; with Candida tropicalis [3], 8 µg/mL; against Candida tropicalis [4] it was more than 64 µg/mL; in the series with Candida albicans [5] it was 32 µg/mL; with Candida albicans [6], more than 64 µg/mL.
As to `O=C(/C=C/c1c(Cl)cccc1Cl)/C=C/c1c(Cl)cccc1Cl`, the “fractional inhibitory concentration index (FICI)” value with Pichia kudriavzevii [1], in the series with Candida tropicalis [3] and in the series with Candida albicans [5] was more than 1.06 in each case. Besides, the MIC80 in the series on Pichia kudriavzevii [1], against Pichia kudriavzevii [2], in the series on Candida tropicalis [3], in the series on Candida tropicalis [4], in the series with Candida albicans [5] and in the series with Candida albicans [6] was more than 64 µg/mL each time.
On to `O=C(/C=C/c1ccc(Cl)c(Cl)c1)/C=C/c1ccc(Cl)c(Cl)c1`, for which the “fractional inhibitory concentration index (FICI)” value in the series with Pichia kudriavzevii [1], with Candida tropicalis [3] and in the series on Candida albicans [5] was more than 1.06 throughout. In addition, the MIC80 in the series with Pichia kudriavzevii [1], against Pichia kudriavzevii [2], in the series with Candida tropicalis [3], with Candida tropicalis [4], in the series with Candida albicans [5] and in the series on Candida albicans [6] was more than 64 µg/mL in each case.
Take `O=C(/C=C(O)/C=C/c1ccc(O)c(O)c1)/C=C/c1ccc(O)c(O)c1`: the “fractional inhibitory concentration index (FICI)” value with Pichia kudriavzevii [1] is reported as 0.563; in the series with Candida tropicalis [3], 0.125; in the series with Candida albicans [5], 0.125. In addition, the MIC80 came to 2 µg/mL with Pichia kudriavzevii [1]; 4 µg/mL (≈ 11.8 µM) against Pichia kudriavzevii [2]; 4 µg/mL with Candida tropicalis [3]; 64 µg/mL (≈ 188 µM) with Candida tropicalis [4]; 4 µg/mL in the series on Candida albicans [5]; 64 µg/mL (≈ 188 µM) against Candida albicans [6].
`O=C(/C=C/c1ccc(Cl)cc1)/C=C/c1ccc(Cl)cc1`: the “fractional inhibitory concentration index (FICI)” value in the series with Pichia kudriavzevii [1] is more than 1.06; in the series on Candida tropicalis [3] it was 0.313; with Candida albicans [5], more than 1.06. Further, the MIC80 in the series on Pichia kudriavzevii [1] was more than 64 µg/mL; with Pichia kudriavzevii [2] it was more than 64 µg/mL; in the series on Candida tropicalis [3] it was 16 µg/mL; in the series with Candida tropicalis [4], more than 64 µg/mL; in the series with Candida albicans [5] it was more than 64 µg/mL; with Candida albicans [6], more than 64 µg/mL.
`COc1ccc(/C=C2\CC/C(=C\c3ccc(OC)cc3)C2=O)cc1`: the “fractional inhibitory concentration index (FICI)” value in the series on Pichia kudriavzevii [1] was more than 1.06; in the series on Candida tropicalis [3] it was 1.06; in the series with Candida albicans [5], more than 1.06. Also, the MIC80 with Pichia kudriavzevii [1] was more than 64 µg/mL; in the series on Pichia kudriavzevii [2], more than 64 µg/mL; in the series on Candida tropicalis [3], 64 µg/mL; with Candida tropicalis [4], more than 64 µg/mL; in the series on Candida albicans [5] it was more than 64 µg/mL; with Candida albicans [6], more than 64 µg/mL.
Regarding `COc1cc(/C=C/C(=O)CC(=O)/C=C/c2ccc(O)c(OC)c2)ccc1O` [CURCUMIN], the “fractional inhibitory concentration index (FICI)” value in the series on Pichia kudriavzevii [1], in the series with Candida tropicalis [3] and in the series on Candida albicans [5] was 0.188 throughout. The MIC80 in the series on Pichia kudriavzevii [1], with Candida tropicalis [3] and in the series on Candida albicans [5] was 8 µg/mL each time. Moreover, the viability at 24 h, 32 ug/ml in series [7] is 22%. Further, the viability at 24 h, 16 ug/ml in series [8] was found to be 80%.
